Data set [1] deals with Staphylococcus aureus. As to the kind of experiment: Minimum inhibitory concentration against homoresistant strain of Staphylococcus aureus 447 in the absence of NaCl. It counts as functional.
In data set [2] the test system is Staphylococcus aureus. As to the kind of experiment: Minimum inhibitory concentration against methicillin-resistant Staphylococcus aureus 430 (MRSA) in vitro using trypticase soy broth (TSB) with 4% NaCl. The class given is functional.
Data set [3] relates to Pseudomonas aeruginosa. Put plainly: In vitro antimicrobial activity against Pseudomonas X239 strain. The class given is functional.
Data set [4] deals with Streptococcus pneumoniae. Put plainly: In vitro antimicrobial activity against Streptococcus pneumoniae PARK strain. The class given is functional.
Data set [5] has as its system Staphylococcus aureus. As to the kind of experiment: Minimum inhibitory concentration against heteroresistant strain of Staphylococcus aureus 430 in 4% of NaCl. The class given is functional.
In data set [6] the test system is Staphylococcus aureus. As to the kind of experiment: Minimum inhibitory concentration against sensitive strain of Staphylococcus aureus 446 in 4% of NaCl. It counts as functional.
Data set [7] has as its system Enterobacter cloacae. As to the kind of experiment: In vitro evaluation of antimicrobial activity against Enterobacter cloacae EB5 strain. It counts as functional.
The subject of data set [8] is Staphylococcus epidermidis. As to the kind of experiment: In vitro antimicrobial activity against Staphylococcus epidermidis 270 strain. The class given is functional.
Data set [9] has as its system Staphylococcus aureus. As to the kind of experiment: In vitro antimicrobial activity against Staphylococcus aureus X400 strain. The class given is functional.
Data set [10] relates to Staphylococcus aureus. As to the kind of experiment: Minimum inhibitory concentration against heteroresistant strain of Staphylococcus aureus 430 in the absence of NaCl. The class given is functional.
Data set [11] is described as follows: Tested against penicillin binding protein 2a (PBP2a) enzyme.
The subject of data set [12] is Escherichia coli. As to the kind of experiment: In vitro evaluation of antimicrobial activity against Escherichia coli EC14 strain. The class given is functional.
The species entered for data set [13] is Mus musculus. Put plainly: In vitro plasma protein binding was evaluated using ICR mouse at 20 ug/mL. It counts as ADME. The gist of the method: (§1)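 Binding was measured by ultrafiltration (Centrifree micropartition) in pooled plasma (ICR mouse, Sprague–Dawley rat, rhesus monkey or human) at a drug concentration of 20 μg/mL.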
For data set [14], the system named is Haemophilus influenzae. As to the kind of experiment: In vitro antimicrobial activity against Haemophilus influenzae C.L. strain. The class given is functional.
Data set [15] deals with Staphylococcus aureus. Put plainly: Minimum inhibitory concentration against sensitive strain of Staphylococcus aureus 446 in the absence of NaCl. It counts as functional.
Data set [16] relates to Staphylococcus aureus. As to the kind of experiment: Minimum inhibitory concentration against methicillin-resistant Staphylococcus aureus 430 (MRSA) in vitro using trypticase soy broth (TSB). It counts as functional.
The test system of data set [17] is Staphylococcus aureus. Put plainly: Minimum inhibitory concentration against homoresistant strain of Staphylococcus aureus 447 in 4% of NaCl. The class given is functional.
Data set [18] relates to Staphylococcus aureus. As to the kind of experiment: In vitro antimicrobial activity against Staphylococcus aureus S13E strain. The class given is functional.
Data set [19] is filed under the species Homo sapiens. Put plainly: In vitro plasma protein binding was evaluated by using Human plasma at 20 ug/mL. It counts as ADME. The gist of the method: as §1
Data set [20] concerns Staphylococcus epidermidis. Put plainly: In vitro antimicrobial activity against Staphylococcus epidermidis 222 strain. The class given is functional.
Data set [21] deals with Pseudomonas aeruginosa. As to the kind of experiment: Antimicrobial activity against Pseudomonas PS18 strain. The class given is functional.
Data set [22] has as its system Staphylococcus aureus. Put plainly: In vitro antimicrobial activity against Staphylococcus aureus X1.1 strain. It counts as functional.
The test system of data set [23] is Klebsiella. Put plainly: In vitro antimicrobial activity against Klebsiella X26 strain. The class given is functional.
Data set [24] is filed under the species Rattus norvegicus. As to the kind of experiment: In vitro plasma protein binding was evaluated using Sprauge-Dawley rat at 20 ug/mL. It counts as ADME. The gist of the method:
as §1

In data set [25] the test system is Rhesus monkey. As to the kind of experiment: In vitro plasma protein binding was evaluated by using rhesus monkey at 20 ug/mL. The class given is ADME, Macaca mulatta. The gist of the method:
as §1

Each structure is given as a SMILES string. Converted amounts (≈) assume the structure as drawn.

Broadly, the IC50 is the concentration needed to halve the response being measured. Consider `Nc1nc(/C(=N\OCCF)C(=O)N[C@@H]2C(=O)N3C(C(=O)[O-])=C(Sc4nc5ccc([N+](=O)[O-])cc5s4)CC[C@H]23)cs1.[Na+]`, for which the MIC was 1.9 µg/mL in [1]; 1 µg/mL in data set [2]; more than 128 µg/mL in data set [3]; less than 0.008 µg/mL in [4]; 1 µg/mL in data set [5]; 0.25 µg/mL in data set [6]. The MIC in data set [7] stood at 1 µg/mL; in data set [8], 0.5 µg/mL; in [9] it was 2 µg/mL; in data set [10] it was 1 µg/mL; in data set [12], 0.25 µg/mL; in [14], 0.03 µg/mL. In addition, the MIC in [15] was found to be 0.25 µg/mL; in data set [16], 0.5 µg/mL; in data set [17], 1.9 µg/mL; in data set [18] it was 2 µg/mL; in [20], 0.5 µg/mL; in data set [21], 64 µg/mL. Besides, the MIC in data set [22] and in data set [23] was 0.06 µg/mL throughout. For the same molecule, the 50% inhibitory concentration (IC50) in data set [11] is 0.85 µg/mL. In addition, the Bound is listed as 96.9% in data set [13], more than 99.2% in [19] and 98.3% in data set [24].
Consider `Nc1nc(/C(=N\OCCF)C(=O)N[C@@H]2C(=O)N3C(C(=O)[O-])=C(Sc4nc5ccccc5s4)CC[C@H]23)cs1.[Na+]`, for which the MIC is 1 µg/mL in data set [2]; 16 µg/mL in data set [3]; less than 0.008 µg/mL in data set [4]; 1 µg/mL in data set [7]; 0.5 µg/mL in [8]; 4 µg/mL in [9]. Moreover, the MIC in data set [12] was determined as 0.25 µg/mL; in data set [14], 0.03 µg/mL; in [16] it was 0.5 µg/mL; in data set [18], 4 µg/mL; in data set [20], 0.25 µg/mL; in data set [21], 128 µg/mL. Further, the MIC in data set [22] was found to be 0.125 µg/mL; in [23] it was 0.03 µg/mL. For the same molecule, the concentration for half-maximal inhibition (IC50) in data set [11] came to 3.5 µg/mL.
Take `Nc1nc(/C(=N\OCCF)C(=O)N[C@@H]2C(=O)N3C(C(=O)[O-])=C(Sc4nc5ccncc5s4)CC[C@H]23)cs1.[Na+]`: the MIC in data set [3] was more than 128 µg/mL; in data set [4] it was less than 0.008 µg/mL; in [7] it was 2 µg/mL; in data set [8], 2 µg/mL; in [9], 8 µg/mL; in [12], 0.25 µg/mL. The MIC in [14] was 0.015 µg/mL; in [18], 4 µg/mL; in data set [20] it was 0.5 µg/mL; in [21], 64 µg/mL; in [22] it was 0.125 µg/mL; in data set [23], 0.06 µg/mL.
For the molecule `Nc1nc(/C(=N\OCCF)C(=O)N[C@@H]2C(=O)N3C(C(=O)[O-])=C(Sc4nc5cc(Cl)ccc5s4)CC[C@H]23)cs1.[Na+]`, the MIC is more than 128 µg/mL in [3]; less than 0.008 µg/mL in [4]; 2 µg/mL in [7]; 0.5 µg/mL in data set [8]; 8 µg/mL in [9]; 0.25 µg/mL in data set [12]. Further, the MIC in data set [14] is 0.06 µg/mL; in [18] it was 4 µg/mL; in data set [20] it was 0.5 µg/mL; in data set [21] it was 64 µg/mL; in data set [22], 0.125 µg/mL; in data set [23] it was 0.06 µg/mL.
Regarding `Cn1c(SC2=C(C(=O)[O-])N3C(=O)[C@@H](NC(=O)/C(=N/OCCF)c4csc(N)n4)[C@H]3CC2)n[nH]c(=O)c1=O.[Na+]`, the MIC stood at 32 µg/mL in data set [3]; 0.015 µg/mL in data set [4]; 0.5 µg/mL in data set [7]; 8 µg/mL in data set [8]; 128 µg/mL in [9]; 0.06 µg/mL in data set [12]. Further, the MIC in data set [14] was 0.03 µg/mL; in data set [18], 64 µg/mL; in data set [20], 2 µg/mL; in data set [21], 32 µg/mL; in [22], 0.5 µg/mL; in [23], 0.06 µg/mL.
For the molecule `Nc1nc(/C(=N\OCCF)C(=O)N[C@@H]2C(=O)N3C(C(=O)[O-])=C(Sc4nc(-c5ccccn5)cs4)CC[C@H]23)cs1.[Na+]`, the MIC in data set [3] was 32 µg/mL; in data set [4] it was less than 0.008 µg/mL; in data set [7] it was 2 µg/mL; in data set [8], 2 µg/mL; in [9], 32 µg/mL; in data set [12], 0.5 µg/mL. In addition, the MIC in data set [14] was found to be 0.03 µg/mL; in data set [18], 16 µg/mL; in data set [20], 0.5 µg/mL; in [21], 64 µg/mL; in data set [22], 0.25 µg/mL; in data set [23], 0.03 µg/mL.
Regarding `Nc1nc(/C(=N\OCCF)C(=O)N[C@@H]2C(=O)N3C(C(=O)[O-])=C(Sc4nncs4)CC[C@H]23)cs1.[Na+]`, the MIC in [3] is more than 128 µg/mL; in data set [4], less than 0.008 µg/mL; in data set [7], 0.5 µg/mL; in [8], 0.06 µg/mL; in [9] it was 64 µg/mL; in [12], 0.03 µg/mL. Besides, the MIC in data set [14] stood at 0.015 µg/mL; in data set [18], 16 µg/mL; in [20] it was 0.5 µg/mL; in [21] it was 32 µg/mL; in data set [22] it was 0.125 µg/mL; in data set [23], 0.015 µg/mL. Further, the Bound amounted to 49.1% in data set [25], 36.2% in data set [13], 36% in [19] and 63.1% in data set [24].
Regarding `CO/N=C(\C(=O)N[C@@H]1C(=O)N2C(C(=O)O)=C(COC(C)=O)CS[C@H]12)c1csc(N)n1` [CEFOTAXIME], the MIC was 8 µg/mL (≈ 17.6 µM) in [3]; 0.015 µg/mL (≈ 0.0329 µM) in data set [4]; 0.25 µg/mL (≈ 0.549 µM) in data set [7]; 8 µg/mL (≈ 17.6 µM) in data set [8]; 64 µg/mL (≈ 141 µM) in data set [9]; 0.03 µg/mL (≈ 0.0659 µM) in data set [12]. Also, the MIC is 0.015 µg/mL (≈ 0.0329 µM) in data set [14]; 8 µg/mL (≈ 17.6 µM) in [18]; 2 µg/mL (≈ 4.39 µM) in [20]; 16 µg/mL (≈ 35.1 µM) in data set [21]; 2 µg/mL (≈ 4.39 µM) in [22]; less than 0.008 µg/mL in [23]. This molecule yielded a Bound in data set [24] of 88.5%.
As to `COc1cccc(OC)c1C(=O)N[C@@H]1C(=O)N2[C@@H]1SC(C)(C)[C@@H]2C(=O)O` [METHICILLIN], the MIC in data set [1] was more than 512 µg/mL; in data set [2] it was 256 µg/mL (≈ 673 µM); in data set [3], more than 128 µg/mL; in [4], 0.5 µg/mL (≈ 1.31 µM); in [5] it was 256 µg/mL (≈ 673 µM); in [6], 1 µg/mL (≈ 2.63 µM). Moreover, the MIC was more than 128 µg/mL in [7]; 4 µg/mL (≈ 10.5 µM) in data set [8]; 64 µg/mL (≈ 168 µM) in data set [9]; 8 µg/mL (≈ 21 µM) in data set [10]; more than 128 µg/mL in data set [12]; 4 µg/mL (≈ 10.5 µM) in data set [14]. The MIC is 1 µg/mL (≈ 2.63 µM) in data set [15]; 8 µg/mL (≈ 21 µM) in data set [16]; more than 512 µg/mL in [17]; 8 µg/mL (≈ 21 µM) in [18]; 4 µg/mL (≈ 10.5 µM) in [20]; more than 128 µg/mL in data set [21]. Further, the MIC in [22] stood at 2 µg/mL (≈ 5.26 µM); in data set [23] it was 32 µg/mL (≈ 84.1 µM). Further, the half-maximal inhibitory concentration (IC50) in [11] was determined as 456 µg/mL (≈ 1200 µM).
`CCOc1ccc2ccccc2c1C(=O)N[C@@H]1C(=O)N2[C@@H]1SC(C)(C)[C@@H]2C(=O)O` [NAFCILLIN]: the MIC in data set [1] was 128 µg/mL (≈ 309 µM); in [2] it was 32 µg/mL (≈ 77.2 µM); in data set [5], 64 µg/mL (≈ 154 µM); in data set [6] it was 0.25 µg/mL (≈ 0.603 µM); in [10], 1 µg/mL (≈ 2.41 µM); in data set [15] it was 0.25 µg/mL (≈ 0.603 µM). Besides, the MIC in [16] was found to be 0.25 µg/mL (≈ 0.603 µM); in data set [17], 128 µg/mL (≈ 309 µM). Further, in data set [11], the IC50 was 200 µg/mL (≈ 483 µM).

Source of the values: ChEMBL document CHEMBL1127066, “Discovery and structure-activity relationship of a series of 1-carba-1-dethiacephems exhibiting activity against methicillin-resistant Staphylococcus aureus” (J Med Chem, 1993).
